From ChEMBL document CHEMBL1132160, “Structure-antiviral activity relationship in the series of pyrimidine and purine N-[2-(2-phosphonomethoxy)ethyl] nucleotide analogues. 1. Derivatives substituted at the carbon atoms of the base” (J Med Chem, 1999)
Values after ≈ are worked out from the molar mass of the structure shown.

Key:
[1] = Inhibitory activity against murine sarcoma virus induced transformation of murine C3H/3T3 embryo fibroblasts; format: functional, Mus musculus
Method in brief: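 Murine C3H/3T3 embryo fibroblasts were seeded at 5 × 10⁵ cells/mL. After 24 h they were infected with 80 focus-forming units of MSV for 90–120 min at 37 °C. The medium was then replaced with fresh medium containing various compound concentrations, and transformation was examined microscopically after 6 days.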

[2] = test system: Human immunodeficiency virus 1; assay: Inhibition of human immunodeficiency virus type 1 (HIV-1) induced cytopathogenicity in CEM cells; format: functional, organism-based; conditions: Human immunodeficiency virus 1, CCRF-CEM
Method in brief: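 CEM cells (~3 × 10⁵ cells/mL) were infected with 100 CCID50 of HIV-1 (IIIB)/mL and plated with dilutions of compound. After 4 days at 37 °C, giant cell formation was assessed microscopically.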

[3] = test system: Human immunodeficiency virus 2; assay: Inhibition of human immunodeficiency virus type 2 (HIV-2) induced cytopathogenicity in CEM cells; format: functional, organism-based; conditions: Human immunodeficiency virus 2, CCRF-CEM
Human alphaherpesvirus 1 [4] = assay: Inhibition of herpes simplex virus type 1 (HSV-1) F strain; format: functional, organism-based
Method in brief: (§1)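 Confluent E6SM cell cultures were inoculated with 100 CCID50 of virus and allowed 1 h for adsorption. Residual virus was then removed, and the cells were incubated with test compound at 400, 200, 100, ... μg/mL. Viral cytopathicity was scored once it reached completion in untreated infected controls.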

Human alphaherpesvirus 1 [5] = assay: Inhibitory activity against herpes simplex virus type 1 (HSV-1) KOS strain; format: functional, organism-based; method in brief: as §1
Human alphaherpesvirus 1 [6] = assay: Inhibitory activity against herpes simplex virus type 1 (HSV-1) McIntyre strain; format: functional, organism-based; method in brief: as §1
[7] = Inhibitory activity against herpes simplex virus type 2 (HSV-2) 196 strain; format: functional; method in brief: as §1
Human alphaherpesvirus 2 [8] = assay: Inhibitory activity against herpes simplex virus type 2 (HSV-2) Lyons strain; format: functional, organism-based; method in brief: as §1
Vaccinia virus [9] = assay: Inhibitory activity against vaccinia virus (VV); format: functional, organism-based; conditions: Orthopoxvirus vaccinia
Method in brief: (§2)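 Confluent E6SM cell cultures were inoculated with 100 CCID50 of virus and left for 1 h adsorption, then residual virus was removed. Cultures were incubated with test compound at serial concentrations (400, 200, 100, ... μg/mL). Virus-induced cytopathicity was scored once it reached completion in untreated infected control cultures.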

Cytomegalovirus [10] = assay: Inhibitory activity against cytomegalovirus (CMV) AD 169 strain; format: functional, organism-based; conditions: Human betaherpesvirus 5
Method in brief: (§3)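 HEL cell cultures, grown to confluence, received 100 CCID50 of virus. After 1 h adsorption, the inoculum was removed and the cultures were incubated with serial concentrations of compound (400, 200, 100, ... μg/mL).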

Cytomegalovirus [11] = assay: Inhibitory activity against cytomegalovirus (CMV) Davis strain; format: functional, organism-based; conditions: Human betaherpesvirus 5; method in brief: as §3
HEL = assay: Compound was evaluated for inhibitory activity against varicella zoster virus thymidine kinase (VZV TK-) 07/1 strain; NA=not active; format: functional, cell-based, Homo sapiens
Human alphaherpesvirus 2 [12] = assay: Inhibitory activity against herpes simplex virus type 2 (HSV-2) G strain; format: functional, organism-based; method in brief: as §1
Human alphaherpesvirus 1 [13] = assay: Inhibitory activity against herpes simplex virus type 1 (HSV-1) F strain; format: functional, organism-based; method in brief: as §1
Human alphaherpesvirus 1 [14] = assay: Inhibitory activity against herpes simplex virus type 1 (HSV-1) KOS strain.; format: functional, organism-based; method in brief: as §1
Human alphaherpesvirus 1 [15] = assay: Iactivity against herpes simplex virus type 1 (HSV-1) McIntyre strain.; format: functional, organism-based; method in brief: as §1
Human alphaherpesvirus 2 [16] = assay: Inhibitory activity against herpes simplex virus type 2 (HSV-2) 196 strain.; format: functional, organism-based; method in brief: as §1
Human alphaherpesvirus 2 [17] = assay: Inhibitory activity against herpes simplex virus type 2 (HSV-2) G strain.; format: functional, organism-based; method in brief: as §1
E6SM = assay: Inhibitory activity against herpes simplex virus type 2 (HSV-2) Lyons strain.; format: functional, cell-based, Homo sapiens; method in brief: as §1
[18] = test system: Human immunodeficiency virus 1; assay: Inhibitory activity of compound against human immunodeficiency virus type 1 (HIV-1) induced cytopathogenicity in MT-4 cells; format: functional, organism-based; conditions: Human immunodeficiency virus 1, MT4
Method in brief: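 Human MT-4 cells (~4 × 10⁵ cells/mL) were infected with 100 CCID50 of HIV-1 (IIIB)/mL and seeded into wells containing compound dilutions. After 5 days at 37 °C, viable cells were counted by trypan blue exclusion in a blood cell counting chamber.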

[19] = test system: Human immunodeficiency virus 2; assay: Inhibitory activity against human immunodeficiency virus type 2 (HIV-2) induced cytopathogenicity in MT-4 cells; format: functional, organism-based; conditions: Human immunodeficiency virus 2, MT4
Human alphaherpesvirus 1 [20] = assay: Inhibitory activity against herpes simplex virus type 1 thymidine kinase (HSV-1 TK-) VMW 1837 strain.
Vaccinia virus [21] = assay: Inhibitory activity against vaccinia virus (VV).; format: functional, organism-based, Orthopoxvirus vaccinia; method in brief: as §2

| SMILES | EC50 [1] [µg/mL] | EC50 [2] [µg/mL] | EC50 [3] [µg/mL] | EC50 (Human alphaherpesvirus 1 [4]) [µg/mL] | EC50 (Human alphaherpesvirus 1 [5]) [µg/mL] | EC50 (Human alphaherpesvirus 1 [6]) [µg/mL] | EC50 [7] [µg/mL] | EC50 (Human alphaherpesvirus 2 [8]) [µg/mL] | EC50 (Vaccinia virus [9]) [µg/mL] | EC50 (Cytomegalovirus [10]) [µg/mL] | EC50 (Cytomegalovirus [11]) [µg/mL] | EC50 (HEL) | EC50 (Human alphaherpesvirus 2 [12]) [µg/mL] | EC50 (Human alphaherpesvirus 1 [13]) | EC50 (Human alphaherpesvirus 1 [15]) | EC50 (Human alphaherpesvirus 2 [16]) | EC50 (Human alphaherpesvirus 2 [17]) | EC50 (E6SM) | EC50 [18] [µg/mL] | EC50 [19] [µg/mL] | other results |
| --- | --- | --- | --- | --- | --- | --- | --- | --- | --- | --- | --- | --- | --- | --- | --- | --- | --- | --- | --- | --- | --- |
| Nc1nc(O)c2c(ncn2CCOCP(=O)(O)O)n1 | 96 (≈ 332 µM) | > 100 | > 100 | 200 (≈ 692 µM) | 300 (≈ 1040 µM) | 150 (≈ 519 µM) | 200 (≈ 692 µM) | > 400 | > 400 | > 50 | > 50 | Not Active | 300 (≈ 1040 µM) |  |  |  |  |  |  |  |  |
| Nc1cnn(CCOCP(=O)(O)O)c(=O)n1 | > 100 |  |  |  |  |  |  |  |  | > 100 | > 100 |  |  | Not Active | Not Active | Not Active | Not Active | Not Active | > 100 | > 100 | EC50 (Human alphaherpesvirus 1 [14]): Not Active; EC50 (Human alphaherpesvirus 1 [20]): Not Active |
| Nc1nc(=O)ccn1CCOCP(=O)(O)O | > 100 |  |  |  | > 400 |  |  |  |  | > 100 | > 100 |  |  | Not Active | Not Active | Not Active | Not Active | Not Active | > 100 | > 100 | EC50 (Human alphaherpesvirus 1 [20]): Not Active |
| Nc1ncnc2c1ccn2CCOCP(=O)(O)O | 4.1 (≈ 15.1 µM) | 4 (≈ 14.7 µM) | 2.5 (≈ 9.18 µM) | 150 (≈ 551 µM) | 200 (≈ 735 µM) | 100 (≈ 367 µM) | 200 (≈ 735 µM) | 100 (≈ 367 µM) | 150 (≈ 551 µM) | > 50 | > 50 | Not Active | 70 (≈ 257 µM) |  |  |  |  |  | 7.56 (≈ 27.8 µM) | 8.27 (≈ 30.4 µM) |  |
| Nc1nc(N)c2ncn(CCOCP(=O)(O)O)c2n1 [PMEDAP] | 0.6 (≈ 2.08 µM) |  |  | 2 (≈ 6.94 µM) | 2 (≈ 6.94 µM) | 2 (≈ 6.94 µM) | 0.07 (≈ 0.243 µM) | 0.07 (≈ 0.243 µM) | 20 (≈ 69.4 µM) | 10 (≈ 34.7 µM) | 10 (≈ 34.7 µM) |  | 0.2 (≈ 0.694 µM) |  |  |  |  |  | 2.67 (≈ 9.26 µM) |  |  |
| CC(C)OP(=O)(COCCn1cnc2nc(N)nc(O)c21)OC(C)C | > 200 | > 100 | > 100 | > 200 | > 200 | > 200 | > 200 | > 200 | > 200 | > 50 | > 50 | Not Active | > 200 |  |  |  |  |  |  |  |  |
| CC(C)OP(=O)(COCCn1cnc2c(N)nc(Cl)nc21)OC(C)C | > 100 |  |  |  |  |  |  |  |  | 0.65 (≈ 1.66 µM) | 0.7 (≈ 1.79 µM) | Not Active |  | Not Active | Not Active | Not Active | Not Active | Not Active | > 20 |  | EC50 (Human alphaherpesvirus 1 [14]): Not Active; EC50 (Vaccinia virus [21]): Not Active; EC50 (Human alphaherpesvirus 1 [20]): Not Active |
| Nc1cc2c(ncn2CCOCP(=O)(O)O)c(N)n1 | 144 (≈ 501 µM) | 30 (≈ 104 µM) | 16 (≈ 55.7 µM) | 70 (≈ 244 µM) | 150 (≈ 522 µM) | 100 (≈ 348 µM) | 100 (≈ 348 µM) | 70 (≈ 244 µM) | 150 (≈ 522 µM) | > 50 | > 50 |  | 70 (≈ 244 µM) |  |  |  |  |  | 51 (≈ 178 µM) | 78.5 (≈ 273 µM) |  |
| Nc1nc(S)c2c(ncn2CCOCP(=O)(O)O)n1 | 31 (≈ 102 µM) | > 100 | > 100 |  | > 100 |  |  |  | > 100 | > 50 | > 50 |  | > 100 |  |  |  |  |  | > 100 | > 100 |  |
| CC(C)CCCCCOP(=O)(O)COCCn1cnc2c(O)nc(N)nc21 |  |  |  | 240 (≈ 598 µM) | 240 (≈ 598 µM) | 240 (≈ 598 µM) | 240 (≈ 598 µM) | 240 (≈ 598 µM) |  | > 50 | > 50 |  | 240 (≈ 598 µM) |  |  |  |  |  | > 100 | > 100 |  |
